# In the library only some 4.7% were active in any assay of this set; here they are far more common.
# MrgX1 PAM = positive allosteric modulators of MrgX1, primary screen, HEK293 cells, Fluo-4 calcium flux. Mas-related G-protein coupled receptor member X1 (Homo sapiens), Q96LB2. FDSS; stronger effect = higher value. B-score at 10 µM. 0.63% of 310,000 active;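 active means plate-corrected calcium response at least 3 library SD above typical, normal starting fluorescence, not activating the receptor alone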;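 further: compound read alongside a low EC10 to EC30 dose of BAM8-22 agonist; peak minus trough fluorescence over baseline measured at the second addition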
# Target sequence (Q96LB2 whole entry, looked up): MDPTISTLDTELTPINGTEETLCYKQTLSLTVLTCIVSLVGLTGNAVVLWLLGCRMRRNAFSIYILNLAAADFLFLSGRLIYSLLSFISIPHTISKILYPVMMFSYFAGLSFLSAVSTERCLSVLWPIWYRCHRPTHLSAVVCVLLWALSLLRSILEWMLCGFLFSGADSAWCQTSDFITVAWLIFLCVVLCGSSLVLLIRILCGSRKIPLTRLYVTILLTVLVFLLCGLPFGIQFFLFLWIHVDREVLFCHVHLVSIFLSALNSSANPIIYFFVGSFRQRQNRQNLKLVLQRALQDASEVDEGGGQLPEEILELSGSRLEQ
# RGS4 pot = RGS4 potentiators or activators, primary screen, cell-based, HEK293 M3R inducible RGS4, calcium flux. AID 463111, 2010. carbachol calcium flux Fluo4; stronger effect = lower value. 0.92% of 310,000 active. B-score at 10 µM;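 active means B-score of the integrated calcium signal more than 4 SD below the library mean, with starting fluorescence not abnormally high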;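 further: negative B-score means reduced calcium response which marks RGS4 activation or potentiation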
#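 Test system: HEK293 cells with stable M3R and inducible RGS4; also added: carbachol at ECmax as muscarinic agonist stimulus; schedule: dye loading 30 min 37 °C, buffer rest 30 min RT; technique: kinetic calcium fluorescence imaging with Fluo4-AM dye, 2 µM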
# RGS4 block = RGS4 inhibitors, primary screen, cell-based, HEK293 M3R inducible RGS4, calcium flux | AID 463165, 2010 | 0.45% of 310,000 active | Regulator of G-protein signaling 4 (Homo sapiens), P49798 | B-score at 10 µM | Fluo-4 calcium flux; stronger effect = higher value; triggered by carbachol at its EC20;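 active means B-score, a plate-corrected calcium signal, over three deviations above library mean, with baseline fluorescence within five deviations of library mean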;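 further: RGS4 expression induced by doxycycline in cells with stable M3 receptor; B-score is computed from the integrated fluorescence ratio over baseline after carbachol; higher B-score means a larger calcium signal and so more RGS4 inhibition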
# Target sequence (P49798 whole entry, looked up): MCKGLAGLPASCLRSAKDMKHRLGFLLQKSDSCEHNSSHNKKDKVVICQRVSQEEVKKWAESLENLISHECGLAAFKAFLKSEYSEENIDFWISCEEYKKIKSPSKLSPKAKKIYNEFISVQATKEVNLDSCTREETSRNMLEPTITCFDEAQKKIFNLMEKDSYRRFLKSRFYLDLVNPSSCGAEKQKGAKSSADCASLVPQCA
# MrgX1 antag = antagonists of human MrgX1 receptor, primary screen, HEK293 cells, Fluo-4 calcium flux. BAM8-22 antagonism; stronger effect = lower value. B-score at 10 µM. 1.3% of 310,000 active. AID 588676, 2011;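 active means calcium-response B-score plate-corrected more than 3 library SD below zero, starting fluorescence within 5 deviations, no agonist response on first addition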;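 further: peak minus trough fluorescence over baseline after final BAM8-22 challenge near maximal dose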
# Cl transport mod = KCC2 cotransporter modulators, thallium flux, primary screen, cell-based, HEK293 KCC2, FluoZin-2 fluorescence, MLSMR. Solute carrier family 12 member 5 (Homo sapiens), Q9H2X9. KCC2 cells, thallium flux FluoZin-2 fluorescence. B-score of Tl+ flux slope (higher = more flux/activation; lower = inhibition) at 10 µM. 2.2% of 190,000 active. AID 1456, 2008;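 active means thallium flux slope and its plate-corrected score both differing from the plate sample mean at a set confidence after two filtering rounds, in either direction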;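 further: slope of fluorescence scaled to starting intensity during 10 to 20 s after thallium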
# MrgX1 agonist = agonists of human MrgX1 receptor, primary screen, HEK293 cells, Fluo-4 calcium flux. 0.44% of 310,000 active. B-score at 10 µM. Mas-related G-protein coupled receptor member X1 (Homo sapiens), Q96LB2. Fluo-4 calcium fluorescence, agonist mode; stronger effect = higher value;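 active means calcium response B-score plate-corrected fluorescence ratio at least 3 library SD, with starting fluorescence B-score inside 5 SD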
#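 times = overnight plating, then 30 min 37 °C plus 30 min room-temperature dye loading | assay system = stable human MrgX1 HEK293 cell line | input = fifteen thousand cells per well | signal = kinetic calcium dye fluorescence, Fluo-4 NW | dosing = compound delivered in addition one of three | read-out = B-scored fluorescence response ratio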
# KCC2 secondary = KCC2 modulators in sodium-free buffer, confirmation, cell-based, HEK293 KCC2, thallium flux, secondary assay; shares compounds with Cl transport mod; FluoZin2 fluorescence; stronger effect = higher value; normalised thallium flux (F/F0 slope) at 10 µM; 15% of 3,700 active; AID 1713, 2009;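 active means thallium flux slope above the same plate's solvent-only control mean plus 3 SD; inconclusive means the two replicate wells disagree; inactive means no significant difference from solvent-only control wells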
# KCC2 bumet counter = thallium flux persisting under bumetanide in KCC2 cells, confirmation, counter-screen for KCC2 modulator project, cell-based, HEK293 KCC2, FluoZin2, secondary assay 3; normalized thallium flux at 10 µM; shares compounds with Cl transport mod; HEK293-KCC2 + bumetanide/ouabain; stronger effect = higher value; 49% of 3,700 active;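 active means thallium entry rate above the same plate's blocked-transporter control wells by more than 3 SD; inconclusive means the two repeat wells disagree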;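 further: raw slope of fluorescence over initial fluorescence between 10 and 20 s after thallium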
# KCC2 sec2 = KCC2 modulators without ouabain present, confirmation, cell-based, HEK293 KCC2, thallium flux, FluoZin2, secondary assay 2; shares compounds with Cl transport mod; thallium flux FluoZin2 fluorescence; actives lie on both sides; F/F0 rise rate, 10–20 s post-thallium; normalized thallium flux at 10 µM; 23% of 3,700 active;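 active means thallium flux slope more than 3 SD above or below the plate's solvent-only control mean, mostly below; inconclusive means the two repeat wells disagreed; inactive means no significant shift from solvent-only controls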;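 further: raw slope with 0.1% DMSO as baseline and bumetanide as block control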
# HEK counter1 = thallium flux modulation in parental HEK cells, confirmation, counter-screen for KCC2 modulator project, cell-based, counterscreen 1; 46% of 3,700 active; AID 1716, 2009; shares compounds with Cl transport mod; thallium flux rate (normalised fluorescence) at 10 µM; HEK293 parental cells, thallium flux FluoZin2, ouabain; baseline-ratio fluorescence slope, 10–20 s after thallium;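 active means thallium flux rate significantly above the same plate's solvent-only control wells, beyond their mean plus 3 SD; inconclusive means the two replicate wells gave conflicting results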
# KCC2 ouabain = KCC2 inhibitors and activators, ouabain retest, confirmation, HEK-KCC2 cells; shares compounds with Cl transport mod; HEK293-KCC2, thallium flux FluoZin2 fluorescence; bidirectional: low = inhibitor, high = activator; raw Tl+ flux slope (below DMSO = inhibition, above = activation) at 10 µM; 48% of 3,700 active; AID 1717, 2009;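 active means thallium flux slope beyond 3 SD from same-plate DMSO control mean in most replicates, usually higher, sometimes lower; inconclusive means repeat tests gave conflicting results; inactive means no significant difference from controls in most replicates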;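 further: slope of initial-normalized fluorescence between seconds 10 and 20 after thallium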
# HEK counter2 = native HEK Tl+ uptake effects, second counter-screen – HEK cells, counterscreen 2, counter-screen for KCC2 modulator project, confirmation; 33% of 3,700 active; AID 1718, 2009; HEK293 parental, thallium flux FluoZin-2 fluorescence slope; thallium flux slope at 10 µM; shares compounds with Cl transport mod;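 active means thallium flux slope above the same plate's solvent-control mean plus 3 SD in both duplicate wells; inconclusive means duplicate wells that disagreed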;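 further: run without ouabain in cells lacking the KCC2 cotransporter; slope of fluorescence scaled to its starting value between 10 and 20 s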
# The depositor's hits bear a star; i = inactive; u = inconclusive; x = no result shown.
SMILES,MrgX1 PAM,RGS4 pot,RGS4 block,MrgX1 antag,Cl transport mod,MrgX1 agonist,KCC2 secondary,KCC2 bumet counter,KCC2 sec2,HEK counter1,KCC2 ouabain,HEK counter2
O=C1NC(=O)C2(Cc3c(nc4ccccn4c3=O)N3CCCCCC32)C(=O)N1Cc1ccccc1 (stereo unspecified),i,x,x,i,-4*,i,0.0063,0.0051,u,0.0051*,0.016*,0.0085
O=C(Nc1ccccc1)OC1CN=C(N[N+](=O)[O-])NC1 (stereo unspecified),i,i,i,-5.7*,-0.0038,i,x,x,x,x,x,x
O=C1NC(=O)N(c2ccc(Cl)cc2)C(=O)/C1=C/c1coc2ccc(O)cc2c1=O,i,i,i,i,-4.6*,i,x,x,x,x,x,x
COc1ccc(CN2CCN(Cc3ccccc3)CC2)c(OC)c1,i,i,i,i,5.4*,i,0.008,0.0059,0.03,0.0062,0.02,0.0088
Cc1ccc(CN2CCCC(C(=O)c3sccc3C)C2)o1 (stereo unspecified),i,i,i,i,x,i,x,x,x,x,x,x
CC(=O)Nc1cc(C(=O)N2CCC3(CC2)OCCO3)ccc1S(=O)(=O)c1ccc(Cl)cc1,i,i,i,i,-6.4*,i,0.0077,0.0053,0.03,0.0085,0.019,0.012
CC(C)CCn1c(=O)c(C(=O)Nc2ccccc2S(N)(=O)=O)c(O)c2ccccc21,i,i,i,i,6.6*,i,x,x,x,x,x,x
O=C1NC(=O)N(c2ccccc2)C(=O)/C1=C/c1coc2ccc(O)cc2c1=O,i,i,i,i,-4.8*,27*,0.007,0.0042,0.028,0.0058*,0.014*,0.0088
COc1ccc(-n2c(C)nc3ccccc3c2=O)c([N+](=O)[O-])c1,i,i,i,i,x,i,x,x,x,x,x,x
COc1cccc(C2(O)CCN(Cc3ccncc3)CC2)c1,i,i,i,i,-0.19,i,x,x,x,x,x,x
CC(C)C/C(=N/O)c1cn(C)c2ccccc12,i,i,i,i,-0.047,i,x,x,x,x,x,x
O=c1[nH]c(=S)[nH]c(O)c1/C=N/N1CCOCC1,i,i,i,i,-0.035,i,x,x,x,x,x,x
CC(=O)OC1CC[C@]2(C#N)[C@H]3CC[C@]4(C)[C@H](C5C=CC(=O)O5)CCC4(O)C3CCC2(O)C1 (stereo partly specified),i,i,i,i,x,i,x,x,x,x,x,x
S=C1NC2(CCCCC2)NC12CCCCC2,i,i,i,i,-0.032,i,x,x,x,x,x,x
O=C(c1ccc(F)cc1)C(Cc1ccccc1)N1CCCCC1 (stereo unspecified),i,i,i,i,-0.88,i,x,x,x,x,x,x
Cc1cc(Oc2ccc(C(F)(F)F)cc2[N+](=O)[O-])c2c3c(c(=O)oc2c1)CCC3,i,i,i,i,0.8,i,x,x,x,x,x,x
CCOc1ccc2oc(C(=O)NN3C(C)CCCC3C)c(C)c2c1 (stereo unspecified),i,i,i,i,-0.85,i,x,x,x,x,x,x
COc1cc(/C=C/C(=O)c2c(O)n(CCc3ccccc3)c(=O)[nH]c2=O)ccc1O,i,i,i,i,-6.4*,i,u,-0.0096*,0.034,0.0013*,0.004*,u
O=C(c1cc2c(s1)-c1ccccc1OC2)N1CCC2(CC1)OCCO2,i,i,i,i,-4.1*,i,0.0072,0.0052,0.026*,0.0078,u,0.012
Fc1cccc(F)c1-c1nc(-c2ccc(Cl)cc2)no1,i,i,i,i,1,i,x,x,x,x,x,x
CCCC(=O)Nc1cc(C(=O)N2CCC3(CC2)OCCO3)ccc1S(=O)(=O)c1ccc(C)cc1,i,i,i,i,-5.2*,i,0.0097,0.006,0.033,0.0073,0.022,0.01
CC(C)c1ccc(N=Nc2c(O)[nH]c(=O)[nH]c2=O)cc1,i,i,i,i,0.11,i,x,x,x,x,x,x
CCOc1cccc(N2C(=O)/C(=C/c3ccco3)C(=O)NC2=S)c1,i,i,i,i,x,i,x,x,x,x,x,x
Cc1c(C(=O)N2CCC3(CC2)OCCO3)oc2ccccc12,i,i,i,i,-0.14,i,x,x,x,x,x,x
CC(C)CCP(=O)(O)c1ccccc1,i,i,i,i,8.3*,i,0.012,0.0065,0.035,0.008,0.023,0.011
O=C(C1CCN(c2nc3ccc(Br)cc3s2)CC1)N1CCC2(CC1)OCCO2,i,i,i,i,-5.1*,i,0.0076,0.0054,0.027*,0.0071,0.019*,0.01
O=C(COc1ccc(Cl)cc1)N1CCN(Cc2ccccc2)CC1,i,i,i,i,x,i,u,0.0055,0.029,0.007,0.025*,0.01
CCOC(=O)c1[nH]c2ccc(OC)cc2c1C(SCC(=O)O)c1ccc(C(F)(F)F)cc1 (stereo unspecified),i,i,i,i,x,i,x,x,x,x,x,x

# High-throughput results (PubChem BioAssay)
